The record followed here is ChEMBL document CHEMBL1136715, “Modifications of the ethanolamine head in N-palmitoylethanolamine: synthesis and evaluation of new agents interfering with the metabolism of anandamide” (J Med Chem, 2003).

In experiment [1] the target is Cannabinoid receptor 2 (Homo sapiens) (UniProt P34972). As to the kind of experiment: Percent inhibition of specific binding of [3H]WIN-55212-2 towards human cannabinoid receptor 2 from Chinese hamster ovary cell membranes at the concentration of 10 uM. The method, boiled down:
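Membranes (40 μg) from human CB2-transfected CHO cells (Ham's F12, 10% FBS, G418) were incubated with 1 nM [3H]-WIN 55,212-2 for 1 h at 30 °C in 50 mM Tris-HCl/MgCl2/EDTA, pH 7.4, with 50 μM PMSF. Bound radioligand was collected on 0.5% PEI-pretreated GF/B filters and counted by liquid scintillation.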

Experiment [2] concerns the target Cannabinoid receptor 1 (Homo sapiens) (UniProt P21554). As to the kind of experiment: Percent inhibition of specific binding of [3H]CP-55940 towards human cannabinoid receptor 1 from Chinese hamster ovary cell membranes at the concentration of 10 uM. The method, boiled down: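 Membranes (40 μg) from CHO cells stably expressing human CB1 (grown in Ham's F12, 10% FBS, G418) were incubated with 1 nM [3H]-CP55,940 for 1 h at 30 °C in 50 mM Tris-HCl with MgCl2 and EDTA, pH 7.4, plus 50 μM PMSF. Nonspecific binding was defined with 10 μM HU-210. Filtration was on PEI-treated GF/B filters, followed by scintillation counting.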

The species entered for experiment [3] is Rattus norvegicus. Nature of the experiment: Tested for percent inhibition of AEA (N-arachidonoylethanolamine) metabolism in rat brain homogenates using [3H]anandamide as the labeled substrate at 100 uM. It counts as functional.
For experiment [4], the species on record is Rattus norvegicus. Nature of the experiment: Percent inhibition of AEA (N-arachidonoylethanolamine) metabolism in rat brain homogenates using [3H]anandamide as the labeled substrate. It counts as functional. Further details: concentration or dose not given beside the values. To be noted: dose or concentration not given here. The method, boiled down:
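Rat brain membranes with test compound or ethanol carrier and [3H]-AEA (2 μM final) in 10 mM Tris-HCl, 1 mM EDTA, 1% w/v fatty-acid-free BSA, pH 7.6, for 10 min at 37 °C. Ice plus chloroform/methanol (1:1) stopped the reaction, and the methanol/buffer phase was counted with quench correction. Blanks used water in place of homogenate. Values come from at least three experiments.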

The species entered for experiment [5] is Rattus norvegicus. As to the kind of experiment: Inhibition of AEA (N-arachidonoylethanolamine) metabolism using rat brain homogenates at pH 9 using [3H]anandamide as the labeled substrate. Type of experiment: functional. To be noted: dose or concentration not given here. The method, boiled down: (§1)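 Rat brain membranes (adult, minus cerebellum) were homogenized in 20 mM HEPES pH 7.0 with 1 mM MgCl2, washed, preincubated 15 min at 37 °C, and stored at -70 °C. Incubation was with [3H]-AEA (2 μM final) for 10 min at 37 °C at pH 6 or pH 9. Chloroform/methanol stopped the reaction, and [3H]-ethanolamine in the aqueous phase was counted. pI50 and maximal inhibition came from 3–5 experiments (three homogenate preparations) over 3–100 μM (seven concentrations).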

The species named for experiment [6] is Rattus norvegicus. As to the kind of experiment: Inhibition of AEA (N-arachidonoylethanolamine) metabolism using rat brain homogenates at pH 6 using [3H]-anandamide as the labeled substrate. Type of experiment: functional. The conditions noted are these: dose or concentration not given here. Put shortly:
as §1

Experiment [7] is filed under the species Rattus norvegicus. As to the kind of experiment: Inhibition of AEA (N-arachidonoylethanolamine) metabolism using rat brain homogenates at pH 6 and at the concentration of 50 uM using [3H]anandamide as the labeled substrate. It counts as functional.

Chain of Cannabinoid receptor 2 (Homo sapiens) (P34972 whole entry): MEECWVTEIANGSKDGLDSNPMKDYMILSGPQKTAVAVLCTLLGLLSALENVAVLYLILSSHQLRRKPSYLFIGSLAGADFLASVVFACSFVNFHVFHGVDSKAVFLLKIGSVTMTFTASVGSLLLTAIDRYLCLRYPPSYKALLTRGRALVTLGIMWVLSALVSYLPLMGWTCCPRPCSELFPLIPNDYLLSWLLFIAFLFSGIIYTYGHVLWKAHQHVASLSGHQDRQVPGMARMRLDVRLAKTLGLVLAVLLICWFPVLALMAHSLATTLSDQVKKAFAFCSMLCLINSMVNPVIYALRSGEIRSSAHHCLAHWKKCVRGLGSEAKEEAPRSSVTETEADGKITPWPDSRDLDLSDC
Chain of Cannabinoid receptor 1 (Homo sapiens) (P21554 whole entry): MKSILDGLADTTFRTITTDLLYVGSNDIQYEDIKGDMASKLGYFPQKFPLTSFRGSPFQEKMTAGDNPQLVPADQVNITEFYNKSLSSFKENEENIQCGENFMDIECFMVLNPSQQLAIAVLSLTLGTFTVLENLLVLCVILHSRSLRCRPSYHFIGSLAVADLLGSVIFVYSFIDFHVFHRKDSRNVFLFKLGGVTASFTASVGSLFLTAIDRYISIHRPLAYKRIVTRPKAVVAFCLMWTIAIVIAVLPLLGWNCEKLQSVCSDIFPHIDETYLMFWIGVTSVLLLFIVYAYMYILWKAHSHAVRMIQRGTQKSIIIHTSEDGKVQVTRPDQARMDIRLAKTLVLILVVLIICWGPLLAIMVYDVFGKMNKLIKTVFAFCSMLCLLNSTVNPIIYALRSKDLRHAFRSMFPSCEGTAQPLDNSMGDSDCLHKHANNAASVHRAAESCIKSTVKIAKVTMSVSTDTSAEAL

`CCCCCCCCCCCCCCCC(=O)NC(c1ccccc1)c1ccccc1`: the inhibition (as a rule, the percentage by which the read-out fell short of the control) was found to be 1.1% in experiment [1], 2.2% in experiment [2] and 0% in the experiment filed under Rattus norvegicus [3].
On to `CCCCCCCCCCCCCCCC(=O)NCCCO`, for which the inhibition in experiment [1] is 6.4%; in the experiment listed under Rattus norvegicus [4] it was 61%; in experiment [2] it was 15%; in the experiment filed under Rattus norvegicus [5], 81%; in the experiment listed under Rattus norvegicus [6], 45%.
For the compound `CCCCCCCCCCCCCCCC(=O)NC(C)(C)C`, the inhibition in experiment [1] came out at 2%; in the experiment listed under Rattus norvegicus [4] it was 0%; in experiment [2], 24.6%.
As to `CCCCCCCCCCCCCCCC(=O)N(CC)CC`, the inhibition was determined as 2.7% in experiment [1], 3.3% in experiment [2] and 2% in the experiment filed under Rattus norvegicus [3].
With `CCCCCCCCCCCCCCCC(=O)N(C)C`, the inhibition in experiment [1] worked out at 6.4%; in experiment [2], 0.3%; in the experiment filed under Rattus norvegicus [3], 30%.
As to `CCCCCCCCCCCCCCCC(=O)NCCO`, the inhibition came out at 78% in the experiment listed under Rattus norvegicus [4], 100% in the experiment listed under Rattus norvegicus [5] and 62% in the experiment filed under Rattus norvegicus [6].
Regarding `CCCCCCCCCCCCCCCC(N)=O`, the inhibition in experiment [1] came out at 12.9%; in the experiment listed under Rattus norvegicus [4] it was 51%; in experiment [2], 11.7%.
Take `CCCCCCCCCCCCCCCC(=O)NCCCCl`: the figures for the inhibition (in experiment [1]; in the experiment listed under Rattus norvegicus [4]; in experiment [2]) were 14.3%, 27% and 30.6%, respectively.
For the compound `CCCCCCCCCCCCCCCC(=O)NC(C)(C)CO`, the inhibition turned out to be 6.7% in experiment [1], 0% in the experiment filed under Rattus norvegicus [4] and 15.7% in experiment [2].
As to `CCCCCCCCCCCCCCCC(=O)Nc1ccccc1O`, the inhibition in experiment [1] was 2.7%; in experiment [2] it was 10.8%; in the experiment listed under Rattus norvegicus [3], 53%.
For `CCCCCCCCCCCCCCCC(=O)NC1CCCC1`, in that order: 9.5%, 27.1% and 43%.
As for `CCCCCCCCCCCCCCCC(=O)NCCCC`, the inhibition amounted to 12.9% in experiment [1], 24% in the experiment listed under Rattus norvegicus [4] and 19.6% in experiment [2].
Consider `CCCCCCCCCCCCCCCC(=O)NCCCl`, for which the results for the inhibition (in experiment [1]; in the experiment filed under Rattus norvegicus [4]; in experiment [2]) were 13.5%, 48% and 25.2%, respectively.
For `CCCCCCCCCCCCCCCC(=O)Nc1ccccc1C`, the results for the inhibition (in experiment [1]; in the experiment filed under Rattus norvegicus [4]; in experiment [2]) were 6.5%, 31% and 4.9%, respectively.
`CCCCCCCCCCCCCCCC(=O)NCCc1ccccc1`: the inhibition in experiment [1] was 1.3%; in experiment [2], 22.8%; in the experiment listed under Rattus norvegicus [3], 19%.
Consider `CCCCCCCCCCCCCCCC(=O)Nc1cccc(O)c1`, for which the inhibition in experiment [1] stood at 3.9%; in experiment [2], 40.9%; in the experiment listed under Rattus norvegicus [3], 51%.
With `CCCCCCCCCCCCCCCC(=O)NC1CCCCC1`, the inhibition in the experiment listed under Rattus norvegicus [3] was determined as 11%.
In the case of `CCCCCCCCCCCCCCCC(=O)NOC`, the inhibition in experiment [1] came out at 5.2%; in the experiment listed under Rattus norvegicus [4], 46%; in experiment [2], 18.1%.
Consider `CCCCCCCCCCCCCCCC(=O)Nc1ccc(Cl)cc1`, for which the values for the inhibition (in experiment [1]; in the experiment listed under Rattus norvegicus [4]; in experiment [2]) were 7.4%, 11% and 11.1%, respectively.
In the case of `CCCCCCCCCCCCCCCC(=O)NCC(=O)OC`, the inhibition in experiment [1] came to 4.1%; in the experiment listed under Rattus norvegicus [4], 100%; in experiment [2], 7.3%; in the experiment listed under Rattus norvegicus [5] it was 100%; in the experiment listed under Rattus norvegicus [6], 75%.
Turning to `CCCCCCCCCCCCCCCC(=O)NCCF`, the figures for the inhibition (in experiment [1]; in experiment [2]; in the experiment filed under Rattus norvegicus [3]) were 3.9%, 8.2% and 6%, respectively.
As to `CCCCCCCCCCCCCCCC(=O)Nc1ccc(O)cc1`, the values for the inhibition (in experiment [1]; in experiment [2]; in the experiment listed under Rattus norvegicus [3]) were 5%, 44.8% and 55%, respectively.
As to `CCCCCCCCCCCCCCCC(=O)NCCBr`, the inhibition in experiment [1] was found to be 15.1%; in the experiment listed under Rattus norvegicus [4] it was 41%; in experiment [2], 35.8%.
On to `CCCCCCCCCCCCCCCC(=O)NCC(C)C`, for which the inhibition in experiment [1] came out at 8.9%; in the experiment listed under Rattus norvegicus [4], 6%; in experiment [2] it was 18.5%.
Turning to `CCCCCCCCCCCCCCCC(=O)Nc1ccccc1`, the inhibition in experiment [1] came out at 0.5%; in the experiment listed under Rattus norvegicus [4] it was 18%; in experiment [2] it was 2.8%.
For the compound `CCCCCCCCCCCCCCCC(=O)N1CCOCC1`, the inhibition in experiment [1] came out at 4.2%; in experiment [2], 15.5%; in the experiment filed under Rattus norvegicus [3], 6%.
`CCCCCCCCCCCCCCCC(=O)NCc1ccc(C)cc1`: the inhibition came out at 0.7% in experiment [1], 100% in the experiment listed under Rattus norvegicus [4] and 4.8% in experiment [2].
For `CCCCCCCCCCCCCCCC(=O)Nc1ccc(C)cc1`, the results for the inhibition (in experiment [1]; in experiment [2]; in the experiment listed under Rattus norvegicus [3]) were 6.5%, 2.8% and 0%, respectively.
Regarding `CCCCCCCCCCCCCCCC(=O)NC(C)C`, the inhibition in the experiment listed under Rattus norvegicus [7] came to 4%; in the experiment listed under Rattus norvegicus [4], 61%; in the experiment listed under Rattus norvegicus [5], 39%.
In the case of `CCCCCCCCCCCCCCCNC(=O)COC(C)=O`, the values for the inhibition (in experiment [1]; in the experiment filed under Rattus norvegicus [4]; in experiment [2]) were 6%, 87% and 16%, respectively.
Taken in the same sequence, the figures for `CCCCCCCCCCCCCCCC(=O)NC1CC1` were 16.3%, 57% and 12.8%.
Regarding `CCCCCCCCCCCCCCCC(=O)NC`, the results for the inhibition (in the experiment listed under Rattus norvegicus [4]; in experiment [2]) were 100% and 2.5%, respectively.
For `CCCCCCCCCCCCCCCC(=O)NCCC`, the inhibition in experiment [1] stood at 6.1%; in the experiment listed under Rattus norvegicus [4], 49%; in experiment [2] it was 14.4%.
Regarding `CCCCCCCCCCCCCCCC(=O)NCc1ccc(OC)cc1`, the inhibition came out at 3.7% in experiment [1], 25.4% in experiment [2] and 29% in the experiment filed under Rattus norvegicus [3].
Take `CCCCCCCCCCCCCCCC(=O)NCC`: the inhibition in experiment [1] came out at 10%; in the experiment listed under Rattus norvegicus [4], 72%; in experiment [2], 2.8%.
As to `CCCCCCCCCCCCCCCC(=O)Nc1ccc2ccccc2c1`, the inhibition in experiment [1] turned out to be 0.1%; in the experiment listed under Rattus norvegicus [4] it was 28%; in experiment [2], 0.7%.
Taken in the same sequence, the figures for `C=CCNC(=O)CCCCCCCCCCCCCCC` were 7.8%, 67% and 13.3%.
